≈ marks a conversion by molar mass, not a printed value. Calls of active or inactive are those of the source. No cut-off for these calls is given here.
What was measured:
Pseudomonas aeruginosa [1] = assay: Antibacterial activity against Pseudomonas aeruginosa PAO1 after 20 hrs in the presence of PMBN by broth microdilution method; format: functional; conditions: PAO1, 20 h
How it was run: (§1)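 Broth microdilution in Tryptic Soy Broth, done in triplicate. Growth was read as OD600 after 20 h. MIC is the lowest drug concentration giving OD600 below 0.1.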

Klebsiella pneumoniae [2] = assay: Antibacterial activity against Klebsiella pneumoniae NCTC 13368 after 20 hrs by broth microdilution method; format: functional; conditions: NCTC 13368, 20 h; how it was run: as §1
Klebsiella pneumoniae [3] = assay: Antibacterial activity against Klebsiella pneumoniae M6 after 20 hrs in the presence of Pa-beta-N and magnesium ions by broth microdilution method; format: functional; conditions: M6, 20 h; how it was run: as §1
Enterococcus faecalis [4] = assay: Antibacterial activity against vancomycin-sensitive Enterococcus faecalis NCTC 775 after 20 hrs by broth microdilution method; format: functional; conditions: NCTC 775, 20 h; how it was run: as §1
Klebsiella pneumoniae [5] = assay: Antibacterial activity against Klebsiella pneumoniae NCTC 13368 after 20 hrs in the presence of PMBN by broth microdilution method; format: functional; conditions: NCTC 13368, 20 h; how it was run: as §1
Klebsiella pneumoniae [6] = assay: Antibacterial activity against Klebsiella pneumoniae NCTC 13368 after 20 hrs in the presence of Pa-beta-N and magnesium ions by broth microdilution method; format: functional; conditions: NCTC 13368, 20 h; how it was run: as §1
Staphylococcus aureus [7] = assay: Bactericidal activity against methicillin-resistant Staphylococcus aureus EMRSA-15 assessed as time required to kill bacteria by >6 log10CFU/ml at 4 times MIC by Miles Misra dilution method; format: functional
How it was run: (§2)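 Flasks of TSB inoculated at ~10^6 cfu/mL, compound added at 4 × MIC, shaken at 200 rpm and 37 °C. Samples taken at 1, 2, 4, 6 and 24 h and plated by Miles Misra dilution for CFU/mL. Bactericidal means a loss of >3 log CFU/mL. Three independent repeats, error bars SD.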

[8] = Cytotoxicity against human HeLa cells assessed as cell viability at 25 uM after 24 hrs by MTT assay; format: cell-based; conditions: read-out: Activity
How it was run: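 HeLa cells, 10000 per well, were grown at 37 °C in 5% CO2 and allowed to settle for 24 h. Compound was then added in triplicate for 24 h of continuous exposure. Viability was read by MTT colorimetry, with absorbance at 570 nm.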

Enterococcus faecalis [9] = assay: Bactericidal activity against vancomycin-resistant Enterococcus faecalis NCTC 12201 at 4 times MIC after 24 hrs by Miles Misra dilution method; format: functional; how it was run: as §2
Acinetobacter baumannii [10] = assay: Antibacterial activity against Acinetobacter baumannii ATCC 17978 after 20 hrs in the presence of PMBN by broth microdilution method; format: functional; conditions: ATCC 17978, 20 h; how it was run: as §1
Enterococcus faecalis [11] = assay: Bactericidal activity against vancomycin-resistant Enterococcus faecalis NCTC 12201 assessed as time required to kill bacteria by >6 log10CFU/ml at 4 times MIC by Miles Misra dilution method; format: functional; how it was run: as §2
Pseudomonas aeruginosa [12] = assay: Antibacterial activity against Pseudomonas aeruginosa NCTC 13437 after 20 hrs in the presence of PMBN by broth microdilution method; format: functional; conditions: NCTC 13437, 20 h; how it was run: as §1
Pseudomonas aeruginosa [13] = assay: Antibacterial activity against Pseudomonas aeruginosa PAO1 after 20 hrs in the presence of Pa-beta-N and magnesium ions by broth microdilution method; format: functional; conditions: PAO1, 20 h; how it was run: as §1
Staphylococcus aureus [14] = assay: Antibacterial activity against methicillin-sensitive Staphylococcus aureus ATCC 9144 after 20 hrs by broth microdilution method; format: functional; conditions: ATCC 9144, 20 h; how it was run: as §1
[15] = Stabilization of FAM/TAMRA-labeled AT-rich DNA duplex (unknown origin) assessed as change in melting temperature at 5 uM by FRET-based assay
How it was run: (§3)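 FRET melting of a FAM/TAMRA-labelled AT-rich oligonucleotide, 400 nM working solution in 50 mM potassium, 50 mM cacodylate, pH 7.4. DNA was annealed at 85 °C for 6 min, then held at 25 °C for 5 h, and mixed 1:1 with sample. Fluorescence was read every 0.5 °C from 30 to 100 °C, with a 30 s hold per step. ΔTm is measured against the blank, in triplicate.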

Klebsiella pneumoniae [16] = assay: Antibacterial activity against Klebsiella pneumoniae M6 after 20 hrs by broth microdilution method; format: functional; conditions: M6, 20 h; how it was run: as §1
[17] = Stabilization of FAM/TAMRA-labeled AT-rich DNA duplex (unknown origin) assessed as change in melting temperature at 1 uM by FRET-based assay; how it was run: as §3
Enterococcus faecium = assay: Antibacterial activity against vancomycin-resistant Enterococcus faecium NCTC 12204 after 20 hrs by broth microdilution method; format: functional; conditions: NCTC 12204, 20 h
How it was run: (§4)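 Broth microdilution in Tryptic Soy Broth; growth read as OD600 after 20 h. MIC taken as the lowest drug concentration giving OD600 below 0.1. Run in triplicate.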

Klebsiella pneumoniae [18] = assay: Antibacterial activity against Klebsiella pneumoniae M6 after 20 hrs in the presence of PMBN by broth microdilution method; format: functional; conditions: M6, 20 h; how it was run: as §1
Staphylococcus aureus [19] = assay: Antibacterial activity against methicillin-resistant Staphylococcus aureus EMRSA-15 after 20 hrs by broth microdilution method; format: functional; conditions: EMRSA-15, 20 h; how it was run: as §4
Enterococcus faecalis [20] = assay: Antibacterial activity against vancomycin-resistant Enterococcus faecalis NCTC 12201 after 20 hrs by broth microdilution method; format: functional; conditions: NCTC 12201, 20 h; how it was run: as §4
Pseudomonas aeruginosa [21] = assay: Antibacterial activity against Pseudomonas aeruginosa NCTC 13437 after 20 hrs in the presence of Pa-beta-N and magnesium ions by broth microdilution method; format: functional; conditions: NCTC 13437, 20 h; how it was run: as §1
Acinetobacter baumannii [22] = assay: Antibacterial activity against Acinetobacter baumannii ATCC 17978 after 20 hrs by broth microdilution method; format: functional; conditions: ATCC 17978, 20 h; how it was run: as §1
Acinetobacter baumannii [23] = assay: Antibacterial activity against Acinetobacter baumannii AYE after 20 hrs in the presence of PMBN by broth microdilution method; format: functional; how it was run: as §1
Acinetobacter baumannii [24] = assay: Antibacterial activity against Acinetobacter baumannii AYE after 20 hrs in the presence of Pa-beta-N and magnesium ions by broth microdilution method; format: functional; how it was run: as §1
Acinetobacter baumannii [25] = assay: Antibacterial activity against Acinetobacter baumannii ATCC 17978 after 20 hrs in the presence of Pa-beta-N and magnesium ions by broth microdilution method; format: functional; conditions: ATCC 17978, 20 h; how it was run: as §1
Acinetobacter baumannii [26] = assay: Antibacterial activity against Acinetobacter baumannii AYE after 20 hrs by broth microdilution method; format: functional; how it was run: as §1
Pseudomonas aeruginosa [27] = assay: Antibacterial activity against Pseudomonas aeruginosa NCTC 13437 after 20 hrs by broth microdilution method; format: functional; conditions: NCTC 13437, 20 h; how it was run: as §1
Pseudomonas aeruginosa [28] = assay: Antibacterial activity against Pseudomonas aeruginosa PAO1 after 20 hrs by broth microdilution method; format: functional; conditions: PAO1, 20 h; how it was run: as §1
Staphylococcus aureus [29] = assay: Antibacterial activity against methicillin-resistant Staphylococcus aureus MRSA252 after 20 hrs by broth microdilution method; format: functional; conditions: MRSA252, 20 h; how it was run: as §4

What does the source list for `Cc1nc2ccc(C(=O)Nc3cccc(-c4ccc(-n5c(C)nc6cc(C(=O)NCCN(C)C)ccc65)nc4)c3)cc2[nH]1`?
MIC (Pseudomonas aeruginosa [1]): > 32 µg/mL; MIC (Klebsiella pneumoniae [2]): > 32 µg/mL; MIC (Klebsiella pneumoniae [3]): > 32 µg/mL; MIC (Enterococcus faecalis [4]): 4 µg/mL (≈ 6.98 µM); MIC (Klebsiella pneumoniae [5]): > 32 µg/mL; MIC (Klebsiella pneumoniae [6]): > 32 µg/mL; Time (Staphylococcus aureus [7]): 4 h; viability at 24 h, 25 µM [8]: > 98%; Activity (Enterococcus faecalis [9]): inactive; MIC (Acinetobacter baumannii [10]): 32 µg/mL; Time (Enterococcus faecalis [11]): 4 h; MIC (Pseudomonas aeruginosa [12]): > 32 µg/mL; MIC (Pseudomonas aeruginosa [13]): > 32 µg/mL; MIC (Staphylococcus aureus [14]): 2 µg/mL (≈ 3.49 µM); deltaTm [15]: 0.9 °C; MIC (Klebsiella pneumoniae [16]): > 32 µg/mL; deltaTm [17]: 0.2 °C; MIC (Enterococcus faecium): 2 µg/mL (≈ 3.49 µM); MIC (Klebsiella pneumoniae [18]): 16 µg/mL; MIC (Staphylococcus aureus [19]): 2 µg/mL (≈ 3.49 µM); MIC (Enterococcus faecalis [20]): 1 µg/mL (≈ 1.75 µM); MIC (Pseudomonas aeruginosa [21]): > 32 µg/mL; MIC (Acinetobacter baumannii [22]): > 32 µg/mL; MIC (Acinetobacter baumannii [23]): 32 µg/mL; MIC (Acinetobacter baumannii [24]): > 32 µg/mL; MIC (Acinetobacter baumannii [25]): 32 µg/mL; MIC (Acinetobacter baumannii [26]): > 32 µg/mL; MIC (Pseudomonas aeruginosa [27]): > 32 µg/mL; MIC (Pseudomonas aeruginosa [28]): > 32 µg/mL; MIC (Staphylococcus aureus [29]): 8 µg/mL (≈ 14 µM)
